Reference: ChEMBL document CHEMBL3400077 (Bioorg Med Chem Lett, 2015)
The source made the active and inactive calls. The calls are words filed in the database; no cut-off is given here.

What was measured:
[1] = biological target: T1, Fatty-acid amide hydrolase 1 (Homo sapiens) (UniProt O00519); experiment: Inhibition of human FAAH using [ethanolamine 1-3H] substrate assessed as radioactivity at 10 uM by liquid scintillation counting analysis
T1 sequence (whole entry): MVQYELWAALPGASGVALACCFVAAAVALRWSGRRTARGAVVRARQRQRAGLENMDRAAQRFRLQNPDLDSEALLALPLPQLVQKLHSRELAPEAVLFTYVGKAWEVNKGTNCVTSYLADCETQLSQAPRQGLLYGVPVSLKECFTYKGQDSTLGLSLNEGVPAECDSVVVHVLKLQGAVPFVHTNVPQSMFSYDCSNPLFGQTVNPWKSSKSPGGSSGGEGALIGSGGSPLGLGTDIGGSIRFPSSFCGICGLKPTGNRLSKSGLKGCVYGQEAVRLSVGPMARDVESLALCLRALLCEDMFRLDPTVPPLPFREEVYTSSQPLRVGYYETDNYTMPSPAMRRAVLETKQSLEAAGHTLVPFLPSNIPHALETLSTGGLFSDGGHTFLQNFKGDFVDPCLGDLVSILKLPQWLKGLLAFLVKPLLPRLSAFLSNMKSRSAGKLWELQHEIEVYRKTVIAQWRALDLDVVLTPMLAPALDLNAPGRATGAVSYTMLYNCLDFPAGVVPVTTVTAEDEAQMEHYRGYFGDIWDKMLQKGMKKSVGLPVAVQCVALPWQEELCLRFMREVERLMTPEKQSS
Summary of the method: (§1)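 Human recombinant enzyme screened at a single test concentration; percent inhibition is the mean of two independent experiments, each run in duplicate.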

[2] = biological target: T2, Monoglyceride lipase (Homo sapiens) (UniProt Q99685); experiment: Inhibition of human recombinant MAGL using 2-arachidonoylglycerol substrate assessed as arachidonic acid at 10 uM by HPLC analysis; summary of the method: as §1
T2 sequence (whole entry): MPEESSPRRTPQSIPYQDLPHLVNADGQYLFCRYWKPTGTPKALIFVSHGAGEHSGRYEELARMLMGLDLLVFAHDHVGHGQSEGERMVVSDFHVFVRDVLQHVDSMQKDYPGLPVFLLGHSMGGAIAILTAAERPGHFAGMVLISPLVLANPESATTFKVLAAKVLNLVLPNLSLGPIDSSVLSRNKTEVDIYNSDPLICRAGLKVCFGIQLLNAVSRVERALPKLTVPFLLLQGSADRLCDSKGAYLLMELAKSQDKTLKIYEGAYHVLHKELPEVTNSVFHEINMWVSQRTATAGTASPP

[3] = biological target: T3, Monoglyceride lipase (Homo sapiens, UniProt Q99685); experiment: Inhibition of human recombinant MAGL using 2-arachidonoylglycerol substrate assessed as arachidonic acid by HPLC analysis
T3 sequence (Q99685 whole entry): T2 sequence (whole entry)

[4] = biological target: T4, Fatty-acid amide hydrolase 1 (Homo sapiens, UniProt O00519); experiment: Inhibition of human FAAH using [ethanolamine 1-3H] substrate assessed as radioactivity by liquid scintillation counting analysis
T4 sequence (O00519 whole entry): T1 sequence (whole entry)

[5] = biological target: T5, Lysophosphatidylserine lipase ABHD12 (Homo sapiens) (UniProt Q8N2K0); experiment: Inhibition of human ABHD12 containing pCMV6-XL4-hABHD12 transfected into HEK293 cells at 10 uM; assay type: cell-based
T5 sequence (whole entry): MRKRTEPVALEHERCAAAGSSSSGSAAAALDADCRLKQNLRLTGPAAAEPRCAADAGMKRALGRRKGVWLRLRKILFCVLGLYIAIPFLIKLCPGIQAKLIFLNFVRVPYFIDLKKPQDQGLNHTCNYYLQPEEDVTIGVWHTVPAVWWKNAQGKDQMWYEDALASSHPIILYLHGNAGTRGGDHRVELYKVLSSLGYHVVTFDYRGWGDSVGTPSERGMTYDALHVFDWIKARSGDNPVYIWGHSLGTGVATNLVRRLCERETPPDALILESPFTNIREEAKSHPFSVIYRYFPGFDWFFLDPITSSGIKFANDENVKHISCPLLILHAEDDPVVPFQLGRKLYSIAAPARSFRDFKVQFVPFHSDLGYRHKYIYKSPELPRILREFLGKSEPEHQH

[6] = biological target: Histamine H1 receptor (Cavia porcellus, UniProt P31389); experiment: Antagonist activity at histamine H1 receptor in guinea pig jejunum assessed as reduction in histamine-induced contractions; conditions: read-out: pA2 (converted)
[7] = biological target: T6, Monoacylglycerol lipase ABHD6 (Homo sapiens, UniProt Q9BV23); experiment: Inhibition of human ABHD6 containing pCMV6-AC-hABHD6 transfected into HEK293 cells; assay type: cell-based
T6 sequence (Q9BV23 whole entry): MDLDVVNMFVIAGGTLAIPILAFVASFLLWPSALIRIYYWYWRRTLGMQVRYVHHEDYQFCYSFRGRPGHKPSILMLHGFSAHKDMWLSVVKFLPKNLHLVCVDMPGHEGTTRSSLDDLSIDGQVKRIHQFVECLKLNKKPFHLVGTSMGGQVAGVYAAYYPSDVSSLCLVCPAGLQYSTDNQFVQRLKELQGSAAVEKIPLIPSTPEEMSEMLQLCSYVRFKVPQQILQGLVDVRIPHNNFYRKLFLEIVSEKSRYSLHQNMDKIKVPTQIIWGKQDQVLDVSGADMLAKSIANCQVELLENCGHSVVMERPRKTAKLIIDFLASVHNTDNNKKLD

[8] = biological target: T3, Monoglyceride lipase; experiment: Reversible inhibition of human recombinant MAGL using 2-arachidonoylglycerol substrate assessed as arachidonic acid after 30 mins by HPLC analysis
[9] = biological target: T3, Monoglyceride lipase; experiment: Reversible inhibition of human recombinant MAGL using 2-arachidonoylglycerol substrate assessed as arachidonic acid after 60 mins by HPLC analysis
[10] = biological target: Cannabinoid receptor 1 (Rattus norvegicus) (UniProt P20272); experiment: Antagonist activity at rat cerebellar membrane cannabinoid CB1 receptor assessed as HU210-evoked [35S]GTPgammaS binding response relative to control; assay type: functional; parameters: scale not given: the % may be the effect or the level left
Summary of the method: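 [35S]GTPγS binding in rat cerebellar membranes, test compound co-incubated with HU210 agonist. Expressed as % of the HU210-evoked response, mean (range), n = 2.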

[11] = biological target: T3, Monoglyceride lipase; experiment: Reversible inhibition of human recombinant MAGL using 2-arachidonoylglycerol substrate assessed as arachidonic acid after 10 mins by HPLC analysis
[12] = biological target: Cannabinoid receptor 1 (Rattus norvegicus) (UniProt P20272); experiment: Agonist activity at rat cerebellar membrane cannabinoid CB1 receptor assessed as [35S]GTPgammaS binding relative to control; assay type: functional
Summary of the method: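 [35S]GTPγS binding in rat cerebellar membranes, test compound alone at a single concentration. Read-out is % of basal binding, mean (range), n = 2.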

[13] = biological target: Cannabinoid receptor 2 (Homo sapiens) (UniProt P34972); experiment: Agonist activity at human cannabinoid CB2 receptor introduced into CHO cells assessed as [35S]GTPgammaS binding relative to control; assay type: functional, cell-based
Summary of the method: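 [35S]GTPγS binding in membranes from CHO cells expressing hCB2R, test compound alone. Read-out is % of basal binding, mean (range), n = 2.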

[14] = biological target: T3, Monoglyceride lipase; experiment: Reversible inhibition of human recombinant MAGL using 2-arachidonoylglycerol substrate assessed as arachidonic acid after 90 mins by HPLC analysis

Sequence of Cannabinoid receptor 1 (Rattus norvegicus) (P20272 whole entry): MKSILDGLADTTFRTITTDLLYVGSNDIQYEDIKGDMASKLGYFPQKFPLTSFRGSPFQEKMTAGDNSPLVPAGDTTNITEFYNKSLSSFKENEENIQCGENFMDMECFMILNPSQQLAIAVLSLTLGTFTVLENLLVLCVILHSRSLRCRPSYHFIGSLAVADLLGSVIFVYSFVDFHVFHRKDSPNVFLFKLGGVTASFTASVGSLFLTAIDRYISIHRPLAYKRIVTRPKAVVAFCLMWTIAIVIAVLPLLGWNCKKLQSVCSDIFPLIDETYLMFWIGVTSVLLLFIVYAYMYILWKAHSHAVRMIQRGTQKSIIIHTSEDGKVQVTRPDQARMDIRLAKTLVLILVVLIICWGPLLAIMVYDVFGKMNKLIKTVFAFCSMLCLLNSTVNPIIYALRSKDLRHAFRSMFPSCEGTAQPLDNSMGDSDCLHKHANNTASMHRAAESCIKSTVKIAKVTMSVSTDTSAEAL
Sequence of Histamine H1 receptor (P31389 whole entry): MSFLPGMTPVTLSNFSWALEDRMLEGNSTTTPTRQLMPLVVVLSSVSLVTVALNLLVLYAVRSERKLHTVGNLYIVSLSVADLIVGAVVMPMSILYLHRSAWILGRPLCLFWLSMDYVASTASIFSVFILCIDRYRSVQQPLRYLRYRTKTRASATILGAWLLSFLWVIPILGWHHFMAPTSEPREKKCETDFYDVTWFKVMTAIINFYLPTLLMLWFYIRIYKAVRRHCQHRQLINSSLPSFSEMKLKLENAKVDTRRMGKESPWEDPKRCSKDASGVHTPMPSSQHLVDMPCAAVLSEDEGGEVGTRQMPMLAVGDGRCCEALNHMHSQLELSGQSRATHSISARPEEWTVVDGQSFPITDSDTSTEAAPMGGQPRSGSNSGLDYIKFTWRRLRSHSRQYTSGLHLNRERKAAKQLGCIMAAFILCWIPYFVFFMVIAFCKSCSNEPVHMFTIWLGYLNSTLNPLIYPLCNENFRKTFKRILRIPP
Sequence of Cannabinoid receptor 2 (Homo sapiens) (P34972 whole entry): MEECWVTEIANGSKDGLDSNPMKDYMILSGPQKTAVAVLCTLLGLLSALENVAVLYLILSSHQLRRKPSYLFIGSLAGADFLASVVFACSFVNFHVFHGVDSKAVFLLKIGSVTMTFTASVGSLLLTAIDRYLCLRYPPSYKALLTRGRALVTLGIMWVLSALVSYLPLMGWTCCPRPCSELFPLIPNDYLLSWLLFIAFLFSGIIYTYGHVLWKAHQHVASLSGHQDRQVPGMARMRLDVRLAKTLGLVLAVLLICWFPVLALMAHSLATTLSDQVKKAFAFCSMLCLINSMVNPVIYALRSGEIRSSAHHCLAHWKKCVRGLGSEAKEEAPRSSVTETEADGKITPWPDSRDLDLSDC

SMILES | inhibition [1] | inhibition [2] | IC50 [3] | further results
CCOC(=O)N1CCC(=C2c3ccc(Cl)cc3CCc3cccnc32)CC1 | 11% | inactive |  | 
O=C(OC(C(F)(F)F)C(F)(F)F)N1CCC(=C2c3ccc(Cl)cc3CCc3cccnc32)CC1 | 15% |  | 645 nM | 
O=[N+]([O-])c1ccc(SC(=S)N2CCC(=C3c4ccc(Cl)cc4CCc4cccnc43)CC2)c([N+](=O)[O-])c1 | 12% | 14% |  | 
O=C(N1CCC(=C2c3ccc(Cl)cc3CCc3cccnc32)CC1)n1ccnc1 | 7% | inactive |  | 
O=C(N1CCC(=C2c3ccccc3C=Cc3ccccc32)CC1)n1cncn1 |  |  | 47 nM | IC50 [4]: 6910 nM; inhibition [5]: inactive; Kb [6]: 316 nM; IC50 [7]: 750 nM
O=C(NC1CCCCC1)N1CCC(=C2c3ccc(Cl)cc3CCc3cccnc32)CC1 | 9% | inactive |  | 
O=C(Oc1ccc([N+](=O)[O-])cc1)N1CCC(=C2c3ccc(Cl)cc3CCc3cccnc32)CC1 | 6% | 27% |  | 
CN(C(=O)N1CCC(=C2c3ccc(Cl)cc3CCc3cccnc32)CC1)c1ccccc1 | 11% | inactive |  | 
O=C(N1CCC(=C2c3ccc(Cl)cc3CCc3cccnc32)CC1)n1nnc2ccccc21 | 22% |  | 208 nM | 
O=C(ON1C(=O)CCC1=O)N1CCC(=C2c3ccc(Cl)cc3CCc3cccnc32)CC1 | 12% |  | 2570 nM | 
O=C(N1CCC(C(c2ccc3c(c2)OCO3)c2ccc3c(c2)OCO3)CC1)n1cncn1 |  |  | 0.36 nM | 
O=C(N1CCC(=C2c3ccc(Cl)cc3CCc3cccnc32)CC1)n1nnc2ncccc21 | 30% |  | 98 nM | 
O=C(Oc1ccc([N+](=O)[O-])cc1[N+](=O)[O-])N1CCC(=C2c3ccc(Cl)cc3CCc3cccnc32)CC1 | 14% | inactive |  | 
CN(C(=O)N1CCC(=C2c3ccc(Cl)cc3CCc3cccnc32)CC1)C1CCCCC1 | inactive | inactive |  | 
O=C(N1CCC(=C2c3ccc(Cl)cc3CCc3cccnc32)CC1)n1cncn1 |  |  | 46 nM | IC50 [8]: 224 nM; IC50 [4]: 7240 nM; IC50 [9]: 257 nM; inhibition [5]: inactive; Kb [6]: 155 nM; Activity [10]: 80%; IC50 [11]: 209 nM; Activity [12]: 90%; Activity [13]: 101%; IC50 [14]: 309 nM; IC50 [7]: 1780 nM
